According to ChEMBL document CHEMBL1687733, “Topoisomerase I gene mutations at F270 in the large subunit and N184 in the small subunit contribute to the resistance mechanism of the unicellular parasite Leishmania donovani towards 3,3'-diindolylmethane” (Antimicrob Agents Chemother, 2009):
Active and inactive are the calls of the source.

Key:
DNA topoisomerase I = DNA topoisomerase I (Leishmania donovani (strain BPK282A1), UniProt E9BRC0, F270L); assay: Binding affinity to recombinant drug-resistant Leishmania donovani LdDR50 topoisomerase 1b large subunit F270L mutant after 24 hrs by equilibrium dialysis method
Summary of the method: (§1)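 Recombinant His-tagged subunits expressed in E. coli BL21(DE3) pLysS, purified on Ni-NTA then phosphocellulose, reconstituted 1:1. Enzyme 200 μM with DIM 1–20 μM in 20 mM Tris-HCl pH 7.5, 50 mM NaCl, 10 mM MgCl2 for 30 min at 37°C, then dialysed (12–14 kDa cutoff) 24 h at 25°C. Free DIM measured by absorbance (ε 6.6 × 10^4 M−1); KD from saturation plot.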

Leishmania donovani [1] = assay: Antimicrobial activity against wild type Leishmania donovani AG83 assessed as inhibition of parasite growth after 24 hrs by MTT assay; format: functional, organism-based
Summary of the method: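 WT L. donovani promastigotes were harvested in exponential phase and seeded at 2 × 10^6 cells per well. They were exposed to DIM at 1, 5, 10, 15 and 20 μM, washed in PBS, and given MTT (10 μg/ml) for 4 h. Acidified isopropanol stop was followed by A570. Growth was expressed as % of the OD of untreated WT, from three experiments.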

Leishmania donovani [2] = assay: Drug uptake in wild type Leishmania donovani AG83 at 20 uM after 30 mins by spectrophotometric analysis; format: ADME, organism-based; settings: in vivo, 0.5 h
Summary of the method: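 Log-phase promastigotes at 3 × 10^7 cells/ml with 20 μM DIM at 22°C; aliquots at 1, 5, 10, 20 and 30 min washed three times in ice-cold PBS pH 7.4 with 0.01 N HCl, sonicated. Cell-associated DIM quantified by equilibrium dialysis and absorbance at 280 nm; three experiments in duplicate.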

Leishmania donovani [3] = assay: Inhibition of recombinant drug-resistant Leishmania donovani LdDR50 topoisomerase 1b-mediated relaxation of supercoiled pBluescript SK(+) DNA at up to 50 uM after 30 mins using ethidium bromide staining
Summary of the method: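 Reconstituted recombinant enzyme (30 fmol) with 90 fmol supercoiled pBluescript SK(+) DNA (3:1 DNA:enzyme), 30 min at 37°C with DIM (1–50 μM for fully mutant enzyme; 10 μM for single-site mutants); 4% DMSO vehicle control. Products on 1% agarose, ethidium bromide (0.5 μg/ml) stained; supercoiled monomer band quantified.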

Leishmania donovani [4] = assay: Antimicrobial activity against wild type Leishmania donovani AG83 transfected with drug-resistant Leishmania donovani LdDR50 topoisomerase 1 K430N mutant in large subunit and N184S mutant in small subunit assessed as inhibition of parasite growth at 20 uM after 24 hrs by MTT assay; format: functional; settings: AG83, 24 h
Summary of the method: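 WT promastigotes transfected by electroporation with mutant large-subunit (pXG-HYG, hygromycin selection) and/or small-subunit (pXG-GFP2+, G418 selection) topoisomerase I genes. Grown with DIM 1–20 μM for 24 h; MTT read-out, growth as % of optical density of untreated WT parasites.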

[5] = Binding affinity to recombinant wild type Leishmania donovani AG83 topoisomerase 1b after 24 hrs by equilibrium dialysis method
[6] = biological target: DNA topoisomerase type IB small subunit (Leishmania donovani (strain BPK282A1), UniProt E9B7X3, N184S); assay: Binding affinity to recombinant drug-resistant Leishmania donovani LdDR50 topoisomerase 1b small subunit N184S mutant after 24 hrs by equilibrium dialysis method; summary of the method: as §1
[7] = system: T1, DNA topoisomerase type IB small subunit (Leishmania donovani (strain BPK282A1)), E9B7X3 [N184S]; assay: Effect on recombinant drug-resistant Leishmania donovani LdDR50 topoisomerase 1b small subunit N184S mutant-mediated cleavage of 25-mer duplex oligonucleotide at 5 uM after 30 mins by PAGE analysis
T1 sequence (whole entry): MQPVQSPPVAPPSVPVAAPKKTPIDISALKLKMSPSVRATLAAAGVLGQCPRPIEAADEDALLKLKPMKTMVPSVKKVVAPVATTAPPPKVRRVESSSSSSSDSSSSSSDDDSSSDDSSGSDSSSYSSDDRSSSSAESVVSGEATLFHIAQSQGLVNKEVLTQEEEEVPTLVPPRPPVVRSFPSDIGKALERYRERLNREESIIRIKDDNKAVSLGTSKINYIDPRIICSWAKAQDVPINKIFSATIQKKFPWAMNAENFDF
Summary of the method: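 5′-32P-labelled 25-mer duplex (10 nM) incubated with reconstituted mutant enzyme (0.2 μM, 20-fold molar excess) and DIM 5–20 μM for 30 min (Methods 37°C; legend 23°C). Stopped with SDS, trypsin-treated, resolved on 12% denaturing polyacrylamide-urea gel; cleaved 12-mer detected by autoradiography.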

Leishmania donovani [8] = assay: Inhibition of recombinant wild type Leishmania donovani AG83 topoisomerase 1b-mediated relaxation of supercoiled pBluescript SK(+) DNA at 10 uM after 30 mins using ethidium bromide staining
Summary of the method: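 Recombinant L and S subunits (E. coli, Ni-NTA then phosphocellulose) were reconstituted at a 1:1 molar ratio and dialysed 12 h at 4°C in 50 mM K-phosphate pH 7.5. Enzyme (30 fmol) acted on 90 fmol supercoiled pBS SK(+) for 30 min at 37°C, with DIM or 4% DMSO. Products ran on 1% agarose with ethidium bromide (0.5 μg/ml), and the supercoiled band was quantified.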

[9] = system: T2, DNA topoisomerase I (Leishmania donovani (strain BPK282A1)), E9BRC0 [F270L]; assay: Inhibition of recombinant drug-resistant Leishmania donovani LdDR50 topoisomerase 1b large subunit F270L mutant-mediated religation of 14-mer/25-mer suicide DNA substrate at 20 uM […] by PAGE analysis
T2 sequence (whole entry): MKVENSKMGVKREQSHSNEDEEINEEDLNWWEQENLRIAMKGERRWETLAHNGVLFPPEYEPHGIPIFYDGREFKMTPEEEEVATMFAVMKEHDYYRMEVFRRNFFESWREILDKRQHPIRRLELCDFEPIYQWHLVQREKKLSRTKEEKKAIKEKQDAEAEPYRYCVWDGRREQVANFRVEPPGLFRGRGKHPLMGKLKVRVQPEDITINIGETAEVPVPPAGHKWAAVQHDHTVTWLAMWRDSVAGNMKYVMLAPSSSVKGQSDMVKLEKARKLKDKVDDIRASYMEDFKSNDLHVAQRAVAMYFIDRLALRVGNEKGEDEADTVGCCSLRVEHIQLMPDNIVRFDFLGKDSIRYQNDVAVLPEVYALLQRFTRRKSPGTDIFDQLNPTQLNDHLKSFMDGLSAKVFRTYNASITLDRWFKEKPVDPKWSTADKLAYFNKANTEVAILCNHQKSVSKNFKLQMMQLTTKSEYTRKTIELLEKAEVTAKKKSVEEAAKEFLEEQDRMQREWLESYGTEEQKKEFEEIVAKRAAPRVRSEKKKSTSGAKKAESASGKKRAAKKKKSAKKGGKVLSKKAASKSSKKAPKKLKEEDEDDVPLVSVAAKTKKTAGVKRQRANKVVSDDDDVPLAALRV

SMILES: c1ccc2c(Cc3c[nH]c4ccccc34)c[nH]c2c1 [ARUNDINE]
- Kd (DNA topoisomerase I): 530 µM
- inhibition (Leishmania donovani [1]): Dose-dependent effect
- IC50 (Leishmania donovani [1]; AG83, 24 h): 1250 nM
- Drug uptake (Leishmania donovani [2]): Active
- inhibition (Leishmania donovani [3]): inactive
- inhibition at 20 µM (Leishmania donovani [4]): 86%
- Kd [5]: 9.7 nM
- Kd [6]: 380 µM
- Activity [7]: inactive
- inhibition (Leishmania donovani [8]): Active
- inhibition [9]: inactive
